Legend:
[1] = Inhibition of beta-catenin-dependent canonical Wnt3A pathway in human HEK293T cells at 1 uM by luciferase reporter gene assay; type: cell-based; settings: HEK-293T
How it was run: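 HEK293T cells transiently co-transfected with Super(8x)TOPflash (TCF-firefly luciferase), TK-Renilla luciferase for normalization, and a Wnt3A-expressing vector to activate the pathway. Compounds tested at a single concentration of 1 μM, alongside untreated and DMSO vehicle controls. Firefly signal normalized to Renilla.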

[2] = Inhibition of beta-catenin-dependent canonical Wnt3 pathway in human HEK293T cells by luciferase reporter gene assay; type: cell-based; settings: HEK-293T
[3] = Half life in phosphate buffer pH 7.4 at 10 uM by HPLC analysis; type: physicochemical
How it was run: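 Degradation followed by HPLC, and half-life determined where degradation occurred.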

H9 [4] = assay: Cardiogenic activity in human H9 cells after 14 days by MYH6-mCherry reporter gene assay relative to 4-[(1R,2S,6R,7S)-3,5-dioxo-4-azatricyclo[5.2.1.0~2,6~]dec-8-en-4-yl]-N-quinolin-8-ylbenzamide; type: functional
How it was run: (§1)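 hESC embryoid bodies grown to day 4, dissociated to single cells and plated in 384-well format with serial compound dilutions. At day 10 switched to serum-free medium with T3. At day 14 moved to PBS and imaged for red fluorescence. Total area and intensity of the MYH6-mCherry reporter were quantified per well and expressed as percent cardiogenesis, with the reference set to 100% at its maximum.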

H9 [5] = assay: Cardiogenic activity in human H9 cells at 10 uM after 14 days by MYH6-mCherry reporter gene assay relative to 4-[(1R,2S,6R,7S)-3,5-dioxo-4-azatricyclo[5.2.1.0~2,6~]dec-8-en-4-yl]-N-quinolin-8-ylbenzamide; type: functional; how it was run: as §1
HEK-293T = assay: Cytotoxicity against human HEK293T cells at 0.2 to 20 uM after 24 hrs by alamar blue assay; type: cell-based
[6] = Cardiogenic activity in human embryonic stem cells at 2 uM by MYH6 reporter gene assay relative to control; type: functional, Embryonic stem cell
[7] = Cardiogenic activity in human embryonic stem cells at 2.5 uM by MYH6 reporter gene assay relative to control; type: functional, Embryonic stem cell

| SMILES | inhibition [1] [%] | IC50 [2] [nM] | half-life at 10 µM [3] [h] | Activity (H9 [4]) | Activity (H9 [4]; record 2) [%] | Activity (H9 [5]) [%] | Activity (HEK-293T) | fold change (FC) [6] | fold change (FC) [7] |
| --- | --- | --- | --- | --- | --- | --- | --- | --- | --- |
| O=C(Nc1ccc(N2C(=O)[C@@H]3[C@@H]4CC[C@@H](C4)[C@@H]3C2=O)cc1)c1cccc2cccnc12 | 91 | 119 | 3.8 | 1% | – | – | – | – | – |
| O=C1[C@@H]2[C@@H]3CC[C@@H](C3)[C@@H]2C(=O)N1[C@H]1CC[C@H](C(=O)Nc2cccc3ccncc23)CC1 | 91 | 93 | – | Dose-dependent effect | 25 | 24 | – | – | – |
| Oc1nc(-c2ccc(C(F)(F)F)cc2)nc2c1CSCC2 | – | 51 | – | – | – | – | Non-toxic | 1000 | – |
| Cc1ccc2nc(NC(=O)CSc3nc4c(c(=O)n3-c3ccc(F)cc3)SCC4)sc2c1 | – | 538 | – | – | – | – | Non-toxic | – | 1000 |
